Results reported in ChEMBL document CHEMBL4138228, “Substituted carbamothioic amine-1-carbothioic thioanhydrides as novel trichomonicidal fungicides: Design, synthesis, and biology” (Eur J Med Chem, 2018).
Values after ≈ are worked out from the molar mass of the structure shown. Active and inactive are the calls of the source. The calls are words filed in the database; no cut-off is given here.

Columns and labels:
[1] = tested on: Nakaseomyces glabratus; test: Antifungal activity against Candida glabrata ATCC 2001 after 48 hrs by broth microdilution method; format: functional; settings: ATCC 2001, 48 h
Outline: (§1)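 Broth microdilution per NCCLS guidelines in MOPS-buffered RPMI 1640; starting inoculum 1-5 x 10^3 CFU/mL; plates incubated at 35 °C; MIC recorded after 48 h; fluconazole as reference; experiments repeated three times.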

[2] = tested on: Candida albicans; test: Antifungal activity against Candida albicans ATCC 66027 after 48 hrs by broth microdilution method; format: functional; settings: ATCC 66027, 48 h; outline: as §1
[3] = tested on: Candida albicans; test: Antifungal activity against Candida albicans ATCC 14053 after 48 hrs by broth microdilution method; format: functional; settings: ATCC 14053, 48 h; outline: as §1
[4] = tested on: Candida albicans; test: Antifungal activity against Candida albicans ATCC 10231 after 48 hrs by broth microdilution method; format: functional; settings: ATCC 10231, 48 h; outline: as §1
[5] = tested on: Candida albicans; test: Antifungal activity against Candida albicans patient isolate after 48 hrs by broth microdilution method; format: functional; outline: as §1
[6] = tested on: Trichophyton mentagrophytes; test: Antifungal activity against Trichophyton mentagrophytes after 48 hrs by broth microdilution method; format: functional; outline: as §1
[7] = tested on: Sporothrix schenckii; test: Antifungal activity against Sporothrix schenckii after 48 hrs by broth microdilution method; format: functional; outline: as §1
[8] = tested on: Cryptococcus neoformans; test: Antifungal activity against Cryptococcus neoformans after 48 hrs by broth microdilution method; format: functional; outline: as §1
[9] = Selectivity index, ratio of IC50 for human HeLa cells to MIC for metronidazole-susceptible Trichomonas vaginalis; format: toxicity; settings: read-out: Selectivity Index
[10] = Selectivity index, ratio of IC50 for human HeLa cells to MIC for metronidazole-resistant Trichomonas vaginalis CDC085 ATCC 50143; format: toxicity; settings: read-out: Selectivity Index
[11] = tested on: HeLa; test: Cytotoxicity against human HeLa cells after 24 hrs by MTT assay; format: cell-based
[12] = tested on: Trichomonas vaginalis; test: Antitrichomonas activity against metronidazole-resistant Trichomonas vaginalis CDC085 ATCC 50143 assessed as decrease in cell viability after 48 hrs by trypan blue exclusion method; format: functional; settings: CDC085 ATCC 50143, 48 h
[13] = tested on: Trichomonas vaginalis; test: Antitrichomonas activity against metronidazole-susceptible Trichomonas vaginalis assessed as decrease in cell viability after 48 hrs by trypan blue exclusion method; format: functional
[14] = tested on: Trichomonas vaginalis; test: Potency index, ratio of metronidazole MIC to test compound MIC for metronidazole-resistant Trichomonas vaginalis CDC085 ATCC 50143; format: functional
[15] = tested on: Candida albicans; test: Antifungal activity against Candida albicans MTCC 183 after 48 hrs by broth microdilution method; format: functional; settings: MTCC 183, 48 h; outline: as §1
[16] = tested on: Candida parapsilosis; test: Antifungal activity against Candida parapsilosis ATCC 22019 after 48 hrs by broth microdilution method; format: functional; settings: Lodderomyces parapsilosis, ATCC 22019, 48 h; outline: as §1
[17] = tested on: Trichomonas vaginalis; test: Potency index, ratio of metronidazole MIC to test compound MIC for metronidazole-susceptible Trichomonas vaginalis; format: functional
[18] = tested on: Plasmodium falciparum; test: Antimalarial activity against chloroquine-sensitive Plasmodium falciparum 3D7 infecetd in RBC after 72 hrs by SYBR Green dye-based fluorescence assay; format: functional, organism-based; settings: 3D7, Erythrocyte
[19] = tested on: Plasmodium falciparum; test: Antimalarial activity against chloroquine-resistant Plasmodium falciparum K1 infecetd in RBC after 72 hrs by SYBR Green dye-based fluorescence assay; format: functional, organism-based; settings: K1, Erythrocyte
[20] = tested on: Trichomonas vaginalis; test: Selectivity ratio of MIC for metronidazole-resistant Trichomonas vaginalis CDC085 ATCC 50143 to MIC for metronidazole-susceptible Trichomonas vaginalis; format: functional
[21] = tested on: Trichomonas vaginalis; test: Antitrichomonas activity against metronidazole-susceptible Trichomonas vaginalis infected in mouse assessed as growth of abscess at 50 to 100 mg/kg, po administered for […] post last dose (reference value: 96.55 mm'2); format: functional
[22] = tested on: Trichomonas vaginalis; test: Antitrichomonas activity against metronidazole-susceptible Trichomonas vaginalis infected in mouse assessed as growth of abscess at 50 mg/kg, po administered for 7 days measured on day 7 post last dose (reference value: 96.5 mm'2); format: functional
[23] = tested on: Trichomonas vaginalis; test: Antitrichomonas activity against metronidazole-susceptible Trichomonas vaginalis infected in mouse assessed as growth of abscess at 100 mg/kg, po administered for 7 days measured on day 7 post last dose (reference value: 96.5 mm'2); format: functional
[24] = Cmax in Sprague-Dawley rat at 50 mg/kg, po measured up to 24 hrs by LC-MS/MS analysis; format: ADME, organism-based; parameters: dose 50 mg/kg, route oral; settings: in vivo
Outline: (§2)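 Male rats fasted 12-16 h before dosing (n = 4 per time point). Each received a single 50 mg/kg oral dose as a 12.5 mg/mL suspension in 1% w/v gum acacia in water, given by feeding needle. Serum was sampled up to 24 h, cleaned up by protein precipitation and assayed by LC-MS/MS (MRM, phenacetin internal standard, linear 1-200 ng/mL). Parameters were derived by non-compartmental analysis.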

[25] = Tmax in Sprague-Dawley rat at 50 mg/kg, po measured up to 24 hrs by LC-MS/MS analysis; format: ADME, organism-based; settings: in vivo; outline: as §2
[26] = tested on: Rattus norvegicus; test: AUClast in Sprague-Dawley rat at 50 mg/kg, po measured up to 24 hrs by LC-MS/MS analysis; format: ADME, organism-based; parameters: time < 24 hr, dose 50 mg/kg, route oral; settings: in vivo; outline: as §2
[27] = Elimination half life in Sprague-Dawley rat at 50 mg/kg, po measured up to 24 hrs by LC-MS/MS analysis; format: ADME, organism-based; settings: in vivo, read-out: beta t1/2 (converted); outline: as §2
[28] = tested on: Rattus norvegicus; test: Clearance in Sprague-Dawley rat at 50 mg/kg, po measured up to 24 hrs by LC-MS/MS analysis; format: ADME, organism-based; settings: in vivo; outline: as §2
[29] = tested on: Rattus norvegicus; test: Volume of distribution at steady state in Sprague-Dawley rat at 50 mg/kg, po measured up to 24 hrs by LC-MS/MS analysis; format: ADME, organism-based; settings: in vivo; outline: as §2
[30] = tested on: Trichomonas vaginalis; test: Inhibition of free sulfhydryl group in Trichomonas vaginalis at MIC after 24 hrs by mBBr dye-based fluorescence microscopic method
Outline: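 Cells were pelleted (700 xg, 10 min, 4°C) and washed in PBS. They were then labelled in the dark with a fluorometric thiol detector prediluted 100x. Imaging used epifluorescence microscopy through a UV-1A filter, with the same exposure for all samples, and was assessed qualitatively.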

SMILES	MIC [1]	MIC [2]	MIC [3]	MIC [4]	MIC [5]	MIC [6]	MIC [7]	MIC [8]	selectivity ratio [9]	selectivity ratio [10]	IC50 [11]	MIC [12]	MIC [13]	Ratio [14]	MIC [15]	MIC [16]	Ratio [17]	IC50 [18]	IC50 [19]	also measured
CN(C)C(=S)SC(=S)N1CCN(C(=O)c2ccco2)CC1	146 µM (≈ 50.1 µg/mL)	72.9 µM (≈ 25 µg/mL)	146 µM (≈ 50.1 µg/mL)	146 µM (≈ 50.1 µg/mL)	146 µM (≈ 50.1 µg/mL)	72.9 µM (≈ 25 µg/mL)	72.9 µM (≈ 25 µg/mL)	146 µM (≈ 50.1 µg/mL)	130	16	2380 µM	146 µM (≈ 50.1 µg/mL)	18.2 µM (≈ 6.26 µg/mL)	1.3 - 9.5	72.9 µM (≈ 25 µg/mL)	146 µM (≈ 50.1 µg/mL)	1 - 3.8	0.79 µM	1.76 µM	
CN(C)C(=S)SC(=S)N1CCN(C(=O)OC(C)(C)C)CC1	143 µM (≈ 49.9 µg/mL)	71.4 µM (≈ 25 µg/mL)	143 µM (≈ 49.9 µg/mL)	143 µM (≈ 49.9 µg/mL)	143 µM (≈ 49.9 µg/mL)	143 µM (≈ 49.9 µg/mL)	143 µM (≈ 49.9 µg/mL)	143 µM (≈ 49.9 µg/mL)	73	18	1310 µM	71.4 µM (≈ 25 µg/mL)	17.9 µM (≈ 6.24 µg/mL)	1.3 - 9.5	143 µM (≈ 49.9 µg/mL)	143 µM (≈ 49.9 µg/mL)	1 - 3.8	0.78 µM	1.74 µM	
CN(C)C(=S)SC(=S)N1CCN(c2ncccn2)CC1	153 µM (≈ 50.1 µg/mL)	38.2 µM (≈ 12.5 µg/mL)	153 µM (≈ 50.1 µg/mL)	153 µM (≈ 50.1 µg/mL)	153 µM (≈ 50.1 µg/mL)	153 µM (≈ 50.1 µg/mL)	153 µM (≈ 50.1 µg/mL)	153 µM (≈ 50.1 µg/mL)	1050	131	> 5000 µM	38.2 µM (≈ 12.5 µg/mL)	4.77 µM (≈ 1.56 µg/mL)	9.5	76.5 µM (≈ 25 µg/mL)	153 µM (≈ 50.1 µg/mL)	3.8	0.76 µM	1.85 µM	selectivity ratio [20]: 8; Activity [21]: 1 - 2.5 mm2; Activity [22]: 1.57 mm2; Activity [23]: 0.79 mm2; Cmax [24]: 47.1 ng/mL; Tmax [25]: 2 h; AUClast [26]: 140.5 ng·h/mL; half-life [27]: 2.6 h; CL [28]: 81.7 mL/min/kg; Vdss [29]: 12.6 L/kg; inhibition [30]: Active
CN(C)C(=S)SC(=S)N1CCN(C(=S)Nc2ccccc2)CC1	> 130 µM	> 130 µM	> 130 µM	> 130 µM	> 130 µM	130 µM (≈ 50 µg/mL)	130 µM (≈ 50 µg/mL)	> 130 µM	> 617	> 154	> 5000 µM	32.5 µM (≈ 12.5 µg/mL)	8.1 µM (≈ 3.12 µg/mL)	11.4	> 130 µM	> 130 µM	2.2	0.72 µM	1.66 µM	
CN(C)C(=S)SC(=S)N1CCN(C(=O)NC2CCCCC2)CC1	> 133 µM	> 133 µM	> 133 µM	> 133 µM	> 133 µM	133 µM (≈ 49.9 µg/mL)	133 µM (≈ 49.9 µg/mL)	> 133 µM	> 37	> 18	> 5000 µM	267 µM (≈ 99.9 µg/mL)	133 µM (≈ 49.9 µg/mL)	1.3 - 11.2	> 133 µM	133 µM (≈ 49.9 µg/mL)				
Cc1ncc([N+](=O)[O-])n1CCO [METRONIDAZOLE]									> 277	> 13	> 5000 µM	365 µM (≈ 62.6 µg/mL)	18.2 µM (≈ 3.12 µg/mL)							Activity [22]: 2.35 mm2
CCCCN1CCN(C(=S)SC(=S)N(C)C)CC1	163 µM (≈ 49.9 µg/mL)	81.7 µM (≈ 25 µg/mL)	163 µM (≈ 49.9 µg/mL)	163 µM (≈ 49.9 µg/mL)	163 µM (≈ 49.9 µg/mL)	163 µM (≈ 49.9 µg/mL)	163 µM (≈ 49.9 µg/mL)	163 µM (≈ 49.9 µg/mL)	200	50	4100 µM	81.7 µM (≈ 25 µg/mL)	20.4 µM (≈ 6.24 µg/mL)	1.3 - 9.5	81.7 µM (≈ 25 µg/mL)	163 µM (≈ 49.9 µg/mL)				
COc1ccccc1N1CCN(C(=S)SC(=S)N(C)C)CC1	> 140 µM	70.2 µM (≈ 25 µg/mL)	> 140 µM	> 140 µM	> 140 µM	140 µM (≈ 49.9 µg/mL)	140 µM (≈ 49.9 µg/mL)	> 140 µM	15	6	4330 µM	702 µM (≈ 250 µg/mL)	281 µM (≈ 99.9 µg/mL)	1.3 - 9.5	140 µM (≈ 49.9 µg/mL)	70.2 µM (≈ 25 µg/mL)				
CN(C)C(=S)SC(=S)N1CCCC1	53.4 µM (≈ 12.5 µg/mL)	53.4 µM (≈ 12.5 µg/mL)	26.7 µM (≈ 6.26 µg/mL)	53.4 µM (≈ 12.5 µg/mL)	107 µM (≈ 25 µg/mL)	53.4 µM (≈ 12.5 µg/mL)	53.4 µM (≈ 12.5 µg/mL)	214 µM (≈ 50.1 µg/mL)	115	29	3090 µM	107 µM (≈ 25 µg/mL)	26.7 µM (≈ 6.26 µg/mL)	1.5 - 3.8	53.4 µM (≈ 12.5 µg/mL)	107 µM (≈ 25 µg/mL)				
CCSC(=S)N1CCN(C(=S)SC(=S)N(C)C)CC1	> 141 µM	70.5 µM (≈ 24.9 µg/mL)	141 µM (≈ 49.9 µg/mL)	141 µM (≈ 49.9 µg/mL)	17.6 µM (≈ 6.23 µg/mL)	35.2 µM (≈ 12.5 µg/mL)	35.2 µM (≈ 12.5 µg/mL)	141 µM (≈ 49.9 µg/mL)	31	15	4480 µM	282 µM (≈ 99.9 µg/mL)	141 µM (≈ 49.9 µg/mL)	1.3 - 11.2	70.5 µM (≈ 24.9 µg/mL)	8.81 µM (≈ 3.12 µg/mL)				
CN(C)C(=S)SC(=S)N1CCN(C(=S)NCc2ccccc2)CC1	> 125 µM	> 125 µM	> 125 µM	> 125 µM	> 125 µM	125 µM (≈ 50 µg/mL)	125 µM (≈ 50 µg/mL)	> 125 µM	> 40	> 20	> 5000 µM	251 µM (≈ 99.9 µg/mL)	125 µM (≈ 50 µg/mL)	1.3 - 11.2	> 125 µM	> 125 µM				
